Activity calls are given as the source filed them. The rule behind the calls is not given here.
How the values were obtained:
Conditions in all cases: Sus scrofa
[1] = system: Artery; experiment: Vasorelaxant activity in pig endothelium-intact coronary artery assessed as inhibition of U46619-induced contraction; assay type: functional
In short: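 Endothelium-intact porcine coronary rings at 2 g resting tension in Krebs-Henseleit, 37 °C, gassed with 95% O2/5% CO2. Rings were discarded if the mean KCl 30 mM contraction was under 4 g or bradykinin relaxation under 40%. PVP K30-complexed sample was given for 30 min. Cumulative U46619 was then added (0.1 nM to 1 µM). ED50 and Emax use % of the mean KCl 30 mM contraction; n = 8, separate hearts.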

[2] = system: Artery; experiment: Vasorelaxant activity in pig endothelium-intact coronary artery assessed as reversible inhibition of U46619-induced contraction at 1 uM; assay type: functional, tissue-based
[3] = system: Artery; experiment: Vasorelaxant activity in pig endothelium-denuded coronary artery assessed as inhibition of U46619-induced contraction at 15 ug/ml; assay type: functional, tissue-based
In short: (§1)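 Endothelium-removed porcine coronary rings at 2 g resting tension in Krebs-Henseleit, 37 °C, 95% O2/5% CO2. Each ring was primed twice with KCl 30 mM and relaxed with bradykinin 1 µM. Test material, as a PVP K30 complex, was given for 30 min. Stepwise contractions were then made with 5-HT (10 nM to 10 µM), U46619 (0.1 nM to 1 µM) or KCl (10-70 mM). Tension is % of the mean of the two KCl 30 mM contractions; n = 7-11.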

[4] = system: Artery; experiment: Vasorelaxant activity in pig endothelium-denuded coronary artery assessed as inhibition of 5-hydroxytryptamine-induced contraction at 15 ug/ml; assay type: functional, tissue-based; in short: as §1
[5] = system: Artery; experiment: Vasorelaxant activity in pig endothelium-denuded coronary artery assessed as inhibition of potassium chloride-induced contraction at 50 ug/ml; assay type: functional, tissue-based; in short: as §1
[6] = system: Artery; experiment: Vasorelaxant activity in pig endothelium-intact coronary artery assessed as inhibition of U46619-induced contraction at 50 ug/ml; assay type: functional, tissue-based
In short: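 Porcine coronary rings with endothelium in Krebs-Henseleit solution at 37 °C, gassed with 95% O2/5% CO2, held at 2 g resting tension and equilibrated 100 min. Each ring was contracted twice with KCl 30 mM and relaxed with bradykinin 1 µM. Test material as a PVP complex was given for 30 min, then cumulative U46619 0.1 nM–1 µM. Contraction was expressed as % of the mean KCl response, giving ED50 and Emax; n=8.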

| SMILES | Emax [1] [%] | Activity [2] | Activity [3] | Activity [4] | Activity [5] | Activity [6] |
| --- | --- | --- | --- | --- | --- | --- |
| CC1(C)CCCc2c1ccc1c2C(=O)C(=O)c2c(CO)coc2-1 [PRZEWAQUINONE A] | 29.2 | Active | Active | Active | Active | – |
| C[C@H]1COC2=C1C(=O)C(=O)c1c2ccc2c1CCCC2(C)C [CRYPTOTANSHINONE] | 64.9 | – | – | – | – | Active |
| Cc1coc2c1C(=O)C(=O)c1c-2ccc2c1CCCC2(C)C [TANSHINONE IIA] | 92.9 | – | – | – | – | Active |

Source: ChEMBL document CHEMBL1154124, “Vascular effects of different lipophilic components of "Danshen", a traditional Chinese medicine, in the isolated porcine coronary artery” (2008)
